Results as given in publication PMC4517987 (Bioorganic & medicinal chemistry, 2015).
Where a name gives a salt, the structure may show the parent alone.

Experiments:
[1] = test system: Plasmodium yoelii; settings: murine model of Plasmodium yoelii; ref unpublished observations; cited from earlier work
[2] = test system: late (>90% stage IV/V) gametocytes of P. falciparum (NF54-Mal8p1.16-GFP-Luc); experiment: Gametocytocidal luciferase reporter assay, late gametocytes; assay type: cell-based, Plasmodium falciparum; settings: 5 µM, 48 h, inhibition of luciferase readout
Procedure, shortened: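 Gametocytes induced from synchronized asexual cultures in the NF54-Mal8p1.16-GFP-Luc line: glucose-free medium under hypoxia, with daily changes, and 50 mM N-acetyl glucosamine on days 1–4 to remove asexual forms. Assays set up on day 10 in triplicate at 2% gametocytemia and 2% hematocrit, 48 h, 37 °C, hypoxic. Luciferin added to lysates at room temperature and luminescence read with 10 s integration; % inhibition derived.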

[3] = test system: HepG2 cells; experiment: Cytotoxicity against HepG2 cells, lactate dehydrogenase; assay type: cell-based, human; settings: GI50 mammalian cell (HepG2)/IC50 P. falciparum (3D7)
[4] = test system: β-hematin formation; experiment: NP-40 mediated β-hematin formation assay; assay type: biochemical
[5] = test system: intraerythrocytic P. falciparum parasites; experiment: Flow cytometric analysis of nuclear content and parasitemia; assay type: cell-based, Plasmodium falciparum; settings: 1 × IC90, continuous treatment for 96 h
Procedure, shortened: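 Intraerythrocytic parasites (2% parasitemia, 2% hematocrit) treated in duplicate, with untreated (DMSO) controls. Samples taken at 24, 48, 72 and 96 h. Nuclear content (1 N rings/early trophozoites, 2 N trophozoites, >2 N schizonts) and parasitemia measured from SYBR Green I fluorescence by flow cytometry in the FITC channel (488 nm excitation; 502 nm long-pass and 530 nm band-pass emission).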

[6] = test system: HepG2 cells; settings: HepG2 vs P. falciparum; cited from earlier work
[7] = test system: intraerythrocytic P. falciparum 3D7; settings: cited from earlier work

C(CCCNCCCNCC1CCCCCC1)CCCNCCCNCC1CCCCCC1 [Compound 5]
Reduction of parasitemia and extension of life span [1]: as effective as pyrimethamine at reducing parasitemia and extending life span

S=C(NCCCNCCCCCNCCCNC(=S)NC(c1ccccc1)c1ccccc1)NC(c1ccccc1)c1ccccc1 [Compound 9, 1,13-Bis-{3-[1-(1’,1’-diphenylmethyl)thiourea]}-4,10-diazatridecane dihydrochloride]
Gametocytocidal activity, late-stage gametocytes [2]: fully inhibitory

S=C(NCCCNCCCCCNCCCNC(=S)NCC(c1ccccc1)c1ccccc1)NCC(c1ccccc1)c1ccccc1 [Compound 10, 1,13-Bis-{3-[1-(2′,2′-diphenylethyl)thiourea]}-4,10-diazatridecane dihydrochloride]
Selectivity index (SI) [3]: > 1000

S=C(NCCCNCCCCCNCCCNC(=S)NCCC(c1ccccc1)c1ccccc1)NCCC(c1ccccc1)c1ccccc1 [Compound 11, 1,13-Bis-{3-[1-(3′,3′-diphenylpropyl)thiourea]}-4,10-diazatridecane dihydrochloride]
Gametocytocidal activity, late-stage gametocytes [2]: fully inhibitory

O=C(NCCCNCCCCCNCCCNC(=O)NCc1ccccc1)NCc1ccccc1 [Compound 13, 1,13-Bis-{3-[1-(benzyl)urea]}-4,10-diazatridecane dihydrochloride]
β-hematin formation inhibition, concentration without activity ([4]; no activity even at 1 mM): > 1 mM

O=C(NCCCNCCCCCNCCCNC(=O)NCC(c1ccccc1)c1ccccc1)NCC(c1ccccc1)c1ccccc1 [Compound 15, 1,13-Bis-{3-[1-(2′,2′-diphenylethyl)urea]}-4,10-diazat-ridecane dihydrochloride]
Time to complete cessation of parasite proliferation [5]: ≤ 24 h

O=C(NCCCNCCCCCNCCCNC(=O)NCCC(c1ccccc1)c1ccccc1)NCCC(c1ccccc1)c1ccccc1 [Compound 16, 1,13-Bis-{3-[1-(3′,3′-diphenylpropyl)urea]}-4,10-diazatridecane dihydrochloride]
IC50 ([4]; read-out: β-hematin formation inhibition IC50, NP-40 mediated, n = 3): > 400 µM
Time to complete cessation of parasite proliferation [5]: ≤ 24 h

S=C(NCCCNCCCCCCNCCCNC(=S)NCc1ccccc1)NCc1ccccc1 [Compound 28]
Selectivity (SI) compared to HepG2 cells (previously reported analogues) [6]: > 1000

O=C(NCCCNCCCCCCCNCCCNC(=O)NC(c1ccccc1)c1ccccc1)NC(c1ccccc1)c1ccccc1 [Compound 29]
Selectivity (SI) compared to HepG2 cells (previously reported analogues) [6]: > 1000

CCCNC(=O)NCCCNCCCCCCNCCCNC(=O)NCCC [Compound 53]
P. falciparum IC50 (previously reported analogues) [7]: inactive

CCNC(=O)NCCCNCCCCCCNCCCNC(=O)NCC [Compound 54]
P. falciparum IC50 (previously reported analogues) [7]: inactive
